In assay [1] the test system is Mycobacterium tuberculosis. Briefly: Inhibition of His-tagged Mycobacterium tuberculosis DXR expressed in Escherichia coli BL21(DE3) using DXP as substrate assessed as residual activity at 100 uM preincubated for 10 mins followed by NADPH and substrate addition by spectrophotometric analysis relative to control. A digest of the protocol: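 IMAC-purified His-tagged Mtb Dxr was tested with inhibitor at 100 μM, preincubated 10 min at 37 °C before substrate. NADPH oxidation was followed spectrophotometrically at 37 °C. Inhibition is relative. Duplicate assays.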

A short description of assay [2]: Inhibition of His-tagged Mycobacterium tuberculosis DXR expressed in Escherichia coli BL21(DE3) using DXP as substrate assessed as oxidation of NADPH preincubated for 10 mins followed by NADPH and substrate addition by spectrophotometric analysis. A digest of the protocol:
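Activity was read spectrophotometrically at 37 °C as NADPH oxidation. Enzyme was preincubated with inhibitor for 10 min at 37 °C before substrate. Run in duplicate. IC50 came from nonlinear regression of dose-response plots.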

For assay [3], the system named is Mycobacterium tuberculosis. Briefly: Uncompetitive inhibition of His-tagged Mycobacterium tuberculosis DXR expressed in Escherichia coli BL21(DE3) using DXP as substrate at 5 to 50 uM by Lineweaver-Burk plot analysis in presence of 0.01 to 0.05 uM NADPH.
Assay [4] concerns Mycobacterium tuberculosis. Briefly: Antitubercular activity against Mycobacterium tuberculosis H37Rv ATCC 27294 after 2 weeks. It counts as functional. The conditions noted are these: H37Rv ATCC 27294, 336 h. In a few lines:
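Mtb H37Rv was grown to OD 0.5 in 7H9 with 0.05% Tween-80, 0.2% glycerol and ADC, then diluted 1:1000. Inhibitors from 50 mg/mL DMSO stocks were serially 2-fold diluted (eight dilutions). Three independent measurements.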

Assay [5] deals with Mycobacterium tuberculosis. The experiment in a line: Competitive inhibition of His-tagged Mycobacterium tuberculosis DXR expressed in Escherichia coli BL21(DE3) using DXP as substrate at 5 to 50 uM by Lineweaver-Burk plot analysis in presence of NADPH. A digest of the protocol:
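For mode of inhibition versus DXP, purified His-tagged Mtb Dxr was run at 37 °C with NADPH fixed at 150 µM or 30 µM depending on inhibitor. Enzyme and inhibitor were preincubated 10 min at 37 °C before substrate. NADPH oxidation was followed spectrophotometrically. Duplicates were analysed by Lineweaver-Burk plots.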

Assay [6] concerns Mycobacterium tuberculosis. Briefly: Noncompetitive inhibition of His-tagged Mycobacterium tuberculosis DXR expressed in Escherichia coli BL21(DE3) using DXP as substrate at 5 to 50 uM by Lineweaver-Burk plot analysis in presence of 0.01 to 0.05 uM NADPH.

Values after ≈ are worked out from the molar mass of the structure shown. Active and inactive are the calls of the source. No cut-off for these calls is given here. Where only a bound is given, the exact number is not on record here.

In the case of `CC(=O)N(CCCP(=O)(O)O)OCCCc1ccccc1`, the Activity in assay [1] is 77.5%.
Regarding `O=C(Cc1ccccc1)N(O)CCCP(=O)(O)O`, the IC50 in assay [2] came out at 26.9 µM.
As for `O=C(C1CCCCC1)N(O)CCCP(=O)(O)O`, the Activity in assay [1] was 80%.
On to `CC(=O)N(CCCP(=O)(O)O)OCC1CCCCC1`, for which the Activity in assay [1] stood at 83.5%.
On to `CC(=O)N(O)CCCP(=O)([O-])O.[Na+]`, for which the half-maximal inhibitory concentration (IC50) in assay [2] was 2.39 µM. The inhibition result in assay [3] and in assay [5] was “Active” in each case. This compound displayed an MIC99 in assay [4] of over 500 µg/mL.
Consider `O=CN(O)CCCP(=O)(O)O` [FOSMIDOMYCIN], for which the MIC99 in assay [4] was over 500 µg/mL.
`O=C(CCCc1ccccc1)N(O)CCCP(=O)([O-])O.[Na+]`: the concentration for half-maximal inhibition (IC50) in assay [2] stood at 17.8 µM. In assay [4], this compound registered an MIC99 of over 200 µg/mL. The inhibition result in assay [6] and in assay [5] was “Active” throughout.
`CC(=O)N(CCCP(=O)(O)O)OCCc1ccccc1`: the Activity in assay [1] came to 81.5%.
As to `CC(=O)N(CCCP(=O)(O)O)OCc1ccc(C(C)C)cc1`, the IC50 in assay [2] stood at 48.4 µM.
In assay [4], `CCOP(=O)(CCCN(O)C=O)OCC` displayed an MIC99 of 250 µg/mL (≈ 1050 µM).
In assay [4], `CCOP(=O)(CCCN(O)C(=O)CCCc1ccccc1)OCC` gave an MIC99 of 200 µg/mL (≈ 560 µM).

By IC50 is commonly meant the concentration at which inhibition is half-maximal. As usually defined, the MIC99 is the lowest concentration that inhibits either 99% of growth or 99% of the strains tested, depending on the study. Low readings indicate higher susceptibility, high ones lower susceptibility.

The values above are taken from ChEMBL document CHEMBL3132832, “Design of Potential Bisubstrate Inhibitors against Mycobacterium tuberculosis (Mtb) 1-Deoxy-D-Xylulose 5-Phosphate Reductoisomerase (Dxr)-Evidence of a Novel Binding Mode” (Medchemcomm, 2013).
